# Rows were chosen to be rich in hits. Some 3.5% of all compounds tested hit in one or more screens of this group.
# PAFAH1B3 FP inh – PAFAH1B3 enzyme inhibitors, primary screen, biochemical, fluorescence polarization, human | Platelet-activating factor acetylhydrolase IB subunit alpha1 (Homo sapiens), Q15102 | inhibition, % at 3.39 µM | recombinant PAFAH1B3, FP-rhodamine probe | hit rate 0.28% among 340,000;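 active = inhibition above the screen-wide average of all tested compounds plus 3 SD, cut at about 25% in these data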;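 also: 0% = enzyme with DMSO only and 100% = wells lacking PAFAH1B3 protein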
# Target sequence (Q15102 whole entry, looked up): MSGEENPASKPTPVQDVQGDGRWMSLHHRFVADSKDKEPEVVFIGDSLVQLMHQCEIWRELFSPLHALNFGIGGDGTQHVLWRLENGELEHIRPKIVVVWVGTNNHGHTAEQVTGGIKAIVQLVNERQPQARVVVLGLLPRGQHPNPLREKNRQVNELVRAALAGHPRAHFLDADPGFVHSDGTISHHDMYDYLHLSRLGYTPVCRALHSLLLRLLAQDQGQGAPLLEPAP
# PAFAH1B2 FP inh – PAFAH1B2 enzyme inhibitors, primary screen, biochemical, fluorescence polarization, human; recombinant PAFAH1B2, FP-rhodamine activity probe; Platelet-activating factor acetylhydrolase IB subunit alpha2 (Homo sapiens), P68402; inhibition, % at 3.39 µM; hit rate 1.2% among 340,000;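 active = inhibition above the mean of all tested compounds plus 3 SD, cut at about 24% in these data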;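 also: 0% = enzyme with DMSO and 100% = wells lacking PAFAH1B2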
# PAFAH2 inh – PAFAH2 enzyme inhibitors, primary screen, biochemical, fluorescence polarization, human; recombinant PAFAH2, FP-rhodamine activity probe; hit rate 0.99% among 340,000; AID 492956, 2010; Platelet-activating factor acetylhydrolase 2, cytoplasmic (Homo sapiens), Q99487; inhibition, % at 3.39 µM;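 active = inhibition above the mean over all tested compounds plus 3 SD, cut at about 30% in these data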;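 also: inhibitors block probe labeling of enzyme so polarization drops; 0% = enzyme with DMSO and 100% = wells lacking PAFAH2 protein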
# pPAFAH inh – pPAFAH enzyme inhibitors, primary screen, biochemical, fluorescence polarization, human; Platelet-activating factor acetylhydrolase (Homo sapiens), Q13093; inhibition, % at 3.39 µM; hit rate 1.5% among 330,000; recombinant pPAFAH, FP-rhodamine probe fluorescence polarization;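 active = inhibition above the mean inhibition across the screen plus 3 SD, cut at about 25% in these data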;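 also: inhibitors block binding of the rhodamine activity-based probe so polarization drops; 0% = enzyme with DMSO and 100% = wells lacking pPAFAH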
# Target sequence (Q13093 whole entry, looked up): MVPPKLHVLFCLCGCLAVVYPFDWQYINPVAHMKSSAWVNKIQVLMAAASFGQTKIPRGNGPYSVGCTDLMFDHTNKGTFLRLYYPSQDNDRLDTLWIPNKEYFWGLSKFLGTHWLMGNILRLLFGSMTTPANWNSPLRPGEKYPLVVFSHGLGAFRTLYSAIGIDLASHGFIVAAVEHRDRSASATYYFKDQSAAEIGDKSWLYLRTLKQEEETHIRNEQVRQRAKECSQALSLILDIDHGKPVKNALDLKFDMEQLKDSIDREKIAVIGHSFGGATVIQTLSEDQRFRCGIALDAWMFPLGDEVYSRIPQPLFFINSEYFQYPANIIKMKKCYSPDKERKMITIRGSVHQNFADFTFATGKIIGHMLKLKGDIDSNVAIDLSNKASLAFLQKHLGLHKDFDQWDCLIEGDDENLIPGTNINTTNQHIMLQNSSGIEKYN
# Apaf-1 inh – inhibitors of human Apaf-1 apoptosome, primary screen, biochemical, DEVD-Rh110 fluorescence, uHTS; Apoptotic protease-activating factor 1 (Homo sapiens), O14727; reconstituted apoptosome caspase-3 activity; inhibition, % at 20 µM; hit rate 0.71% among 330,000; AID 489030, 2010; active = inhibition of at least 40% at 20 µM;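 also: plate controls were DMSO wells for no effect and DEVD-CHO caspase inhibitor wells for full effect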
#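 System: Apoptosome proteins | Medium: Hepes pH 7.5 with detergent and BSA | Also added: Cytochrome c trigger plus (Z-DEVD)2-Rh110 caspase-3 substrate | Incubation: 30 min compound preincubation, 50 min activation, room temperature | Detection: Rhodamine 110 fluorescence at Ex 480/Em 540 nm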
# PREPL inh – PREPL enzyme inhibitors, primary screen, biochemical, fluorescence polarization; Prolyl endopeptidase-like (Homo sapiens), Q4J6C6; recombinant PREPL, fluorescence polarization activity-based probe; inhibition, % at 5.96 µM; hit rate 0.68% among 320,000; in the data active = inhibition above about 43%;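 also: 0% = enzyme with DMSO and 100% = wells lacking enzyme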
# Numbers without * were called inactive; nt = no result shown.
SMILES,PAFAH1B3 FP inh,PAFAH1B2 FP inh,PAFAH2 inh,pPAFAH inh,Apaf-1 inh,PREPL inh
CC1CCN(S(=O)(=O)c2ccc(N=NC3=C(O)CC(C)(C)CC3=O)cc2)CC1,2.8,45.2*,-7.1,2.6,5.5,2.6
N#CCC(=O)NNC(=S)NC(=O)C(c1ccccc1)c1ccccc1,8.0,29.0*,-3.9,10.2,-6.3,-0.1
CCCCC1(C)OC(=O)C(=Cc2ccc(-c3ccc(Cl)c(C(=O)O)c3)o2)C(=O)O1 (centres undefined),3.6,2.0,20.4,1.5,14.2,8.3
C=CCn1c(SCc2nc3sc(C(=O)O)c(C)c3c(=O)[nH]2)nnc1-c1ccc(C(C)(C)C)cc1,21.3,11.5,5.3,26.1*,-3.7,-2.5
O=C(CCCCCBr)N1CCC(CC2CC(c3cccc(Br)c3)=NO2)(C(=O)NCC2CCCCC2)CC1 (centres undefined),7.4,2.3,8.1,25.0*,21.0,11.5
CN(C)CCCNC(=O)C(=O)NCC1OCCN1S(=O)(=O)c1cccs1 (centres undefined),3.6,9.4,-1.7,-4.6,64.2*,8.0
CC(=O)Nc1cccc(NC(=O)c2ccccc2OCc2c(C)noc2C)c1,4.5,4.5,-6.2,0.8,-2.8,-9.2
O=C(/C=C/c1ccc([N+](=O)[O-])cc1)/C=C/c1ccco1,9.1,-2.5,15.4,62.1*,42.6*,8.6
Nc1cc(C(=O)OCC(=O)NCC2CCCO2)ccc1Cl (centres undefined),-2.8,-3.3,19.2,1.9,6.9,11.4
C=CCN1C(=O)C(Cc2ccc(OC)cc2)S/C1=N/N=C/c1ccco1 (centres undefined),0.1,0.5,-4.3,27.6*,-15.0,-0.2
CCOc1ccccc1C(=O)N[C@H](C(=O)OCc1csc(CC(=O)Nc2ccc(C)cc2)n1)C(C)C,2.5,-0.2,8.0,32.9*,30.3,-3.1
Cc1ccc(S(=O)(=O)N2CCOCC2)cc1C(=O)NCCc1ccc(Cl)cc1,6.7,29.6*,0.1,0.5,2.5,8.8
COc1ccccc1CNC(=O)CN(C)S(=O)(=O)c1ccc(F)cc1,-0.6,1.8,-0.6,4.8,3.4,-5.7
CCCCn1c(N)c(N(CC(C)C)C(=O)c2ccc3c(c2)NC(=O)C(C)S3)c(=O)[nH]c1=O (centres undefined),6.5,0.8,-1.1,6.8,3.5,9.2
CNS(=O)(=O)c1cc(N)ccc1C,9.5,0.5,1.2,1.7,9.7,2.7
C=CCONC(=O)Cc1ccccc1,5.9,1.9,-8.0,-2.6,17.7,nt
NC(=O)c1ccc[n+](CC(=O)OCCC23CC4CC(CC(C4)C2)C3)c1,0.2,26.2*,-0.4,-2.9,18.1,-22.4
C=CCn1c(N)c(C(=O)Nc2ccc(C)c(C)c2)c2nc3ccccc3nc21,2.0,1.9,4.2,-8.6,22.8,12.0
COc1ccc(N2CCN(CNC(=O)c3ccccc3)CC2)cc1,12.0,-1.8,-1.6,nt,-4.1,nt
C#CCOCCOCCOCCNc1nc(N2CCN(C(=O)CCCCCCCCCCNC(=O)[C@@H](CCC(=O)O)n3cc(CCCCCN)nn3)CC2)nc(N2CCN(C(=O)CCCCCCCCCCNC(=O)[C@H](CO)n3cc(CCCSC)nn3)CC2)n1,-2.2,-4.5,-3.8,15.2,29.6,19.4
CCOC(=O)N1CCc2c(sc(NC(=O)c3ccc(Cl)s3)c2C(N)=O)C1,nt,nt,nt,24.9*,31.7,9.9
CCOc1ccc2nc(SCC(=O)NC(=O)NCc3ccco3)sc2c1,5.9,-20.3,-5.0,25.9*,5.2,-7.0
COc1ccc(C2CC(c3ccccc3)=NN2c2ccc(Cl)c(C(=O)O)c2)cc1 (centres undefined),9.7,1.3,7.2,34.0*,24.7,20.2
Cc1ccc(NC(=S)N2CCC(NC(=O)c3ccc(F)cc3)CC2)cc1C,-2.4,-2.6,-6.2,7.0,9.4,4.4
COC(=O)C1=CN(c2cccc(C)c2)C=C(C(=O)OC)C1c1cc(OC)c(O)c([N+](=O)[O-])c1,11.4,16.3,7.0,29.2*,24.8,15.9
SMILES,PAFAH1B3 FP inh,PAFAH1B2 FP inh,PAFAH2 inh,pPAFAH inh,Apaf-1 inh,PREPL inh
Cc1ccc(NC(=O)C(=O)c2c(-c3ccccc3)cc3ccccn23)cc1S(=O)(=O)N1CCOCC1,11.1,0.1,5.1,-2.1,24.9,7.2
COc1ccccc1/C=c1\sc2nc(-c3ccco3)nn2c1=O,3.1,5.9,17.4,25.4*,12.7,-4.0
O=C(COC(=O)c1cc(Cl)ccc1Cl)NC1CCCC1,-1.2,3.3,13.0,4.5,-0.8,-26.7
Cc1ccccc1CNS(=O)(=O)c1ccc2c(c1)C(C)(C)C(=O)N2C,4.4,-1.6,-1.5,7.1,4.1,1.2
O=C(/C=C/c1ccc(F)cc1)NC(=S)NNC(=O)[C@H]1C[C@@H]1c1ccccc1,3.7,59.3*,-0.4,5.8,9.7,-9.9
CCCCOC(=O)c1ccc(N)cc1,7.7,-1.4,-2.3,7.0,7.0,-1.4
Cc1nn(C(=O)c2ccco2)c(C)c1Sc1ccccc1,11.1,2.7,51.5*,3.9,12.0,-8.8
COc1cccc(CN(C)C(=O)CC2C(=O)NCCN2C2Cc3ccccc3C2)c1 (centres undefined),7.6,4.3,-1.4,1.2,-2.7,6.3
Cc1nnc(SCc2ccccc2)[nH]c1=O,1.6,-0.7,5.4,34.1*,-3.3,25.8
Cc1oc(C)c2c(=O)ccc3c(c12)OC(N)=C(C#N)C3c1ccccc1 (centres undefined),7.8,1.6,8.7,13.2,15.1,25.6
Cc1ccc(-c2ccccc2NC(=O)CCl)o1,11.8,7.4,-1.3,-0.9,1.0,-3.4
Cc1cccc(OCCNS(=O)(=O)c2ccc(Cl)cc2)c1,-2.8,24.2*,3.0,5.9,2.2,-31.1
COc1ccc(CCN(C)C(=O)CSc2nnc(-c3ccco3)o2)cc1OC,10.1,5.8,-1.1,0.2,8.8,2.9
CCOc1ccccc1N1CCN(C(=O)c2ccc(S(=O)(=O)Nc3ccccc3)cc2)CC1,11.5,-0.9,-5.8,27.2*,22.5,13.1
CCOc1cccc(=O)c2c(C)n(Cc3ccccc3)c(C)c12,3.0,-1.5,7.0,26.5*,4.3,16.2
CN(C)S(=O)(=O)c1cccc(NC(=S)Nc2cccc3cnccc23)c1,10.4,5.0,-0.4,nt,nt,nt
CC1=C(C#N)C(=O)N(C2CCS(=O)(=O)C2)C(=O)/C1=C\c1ccc(C)o1 (centres undefined),nt,nt,nt,37.3*,15.4,1.4
CCOc1ccc(NS(=O)(=O)c2ccc(C(=O)N3CCN(c4ncccn4)CC3)cc2)cc1,8.6,4.3,-5.7,26.7*,-14.0,-21.0
COc1ccccc1/C=N/Nc1cc(C)nc2ccc(C)cc12,7.4,-0.7,-1.1,5.8,22.4,12.8
CC1Cc2ccccc2N1C(=O)CCn1cccn1 (centres undefined),2.5,-2.8,-2.0,2.0,4.0,3.0
COc1ccc2oc(C(=O)Nc3ccccc3N3CCOCC3)c(C)c2c1,2.0,-0.9,5.5,-5.4,0.5,-5.4

# High-throughput results (PubChem)
